Results from ChEMBL document CHEMBL1926550, “Synthesis and antibacterial activity of naphthyridone derivatives containing mono/difluoro-methyloxime pyrrolidine scaffolds” (2012).
Values after ≈ are worked out from the molar mass of the structure shown.

What was measured:
Type in all cases: functional
Enterococcus faecalis [1] = assay: Antibacterial activity against Enterococcus faecalis 09-1 after 18 hrs by two fold serial dilution method; details: 09-1, 18 h
Summary of the method: (§1)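 Agar two-fold serial dilution in melted Mueller-Hinton agar, final concentrations 128 down to 0.008 μg/mL. Plates inoculated with 10⁴ cfu and incubated at 35 °C for 18 h. MIC taken as the lowest concentration giving no visible growth on the plate.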

Enterococcus faecium [2] = assay: Antibacterial activity against Enterococcus faecium 09-3 after 18 hrs by two fold serial dilution method; details: 09-3, 18 h; summary of the method: as §1
Escherichia coli [3] = assay: Antibacterial activity against Escherichia coli 10-3 after 18 hrs by two fold serial dilution method; details: 10-3, 18 h; summary of the method: as §1
[4] = tested on: Staphylococcus epidermidis; assay: Antibacterial activity against methicillin-resistant Staphylococcus epidermidis 10-2 after 18 hrs by two fold serial dilution method; details: 10-2, 18 h
Summary of the method: (§2)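 Agar two-fold serial dilution in melted Mueller-Hinton agar, 128 to 0.008 μg/mL. Plates inoculated with 10⁴ cfu, incubated 35 °C for 18 h. MIC taken as lowest concentration giving no visible growth on the plate.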

Pseudomonas aeruginosa [5] = assay: Antibacterial activity against Pseudomonas aeruginosa 10-1 after 18 hrs by two fold serial dilution method; details: 10-1, 18 h; summary of the method: as §1
Staphylococcus aureus [6] = assay: Antibacterial activity against methicillin-resistant Staphylococcus aureus 10-4 after 18 hrs by two fold serial dilution method; details: 10-4, 18 h; summary of the method: as §2
Pseudomonas aeruginosa [7] = assay: Antibacterial activity against Pseudomonas aeruginosa 10-3 after 18 hrs by two fold serial dilution method; details: 10-3, 18 h; summary of the method: as §1
Escherichia coli [8] = assay: Antibacterial activity against Escherichia coli 09-1 after 18 hrs by two fold serial dilution method; details: 09-1, 18 h; summary of the method: as §1
Klebsiella pneumoniae [9] = assay: Antibacterial activity against Klebsiella pneumoniae 09-2 after 18 hrs by two fold serial dilution method; details: 09-2, 18 h; summary of the method: as §1
[10] = tested on: Staphylococcus epidermidis; assay: Antibacterial activity against methicillin-sensitive Staphylococcus epidermidis 10-1 after 18 hrs by two fold serial dilution method; details: 10-1, 18 h; summary of the method: as §1
Staphylococcus aureus [11] = assay: Antibacterial activity against methicillin-sensitive Staphylococcus aureus 10-6 after 18 hrs by two fold serial dilution method; details: 10-6, 18 h; summary of the method: as §1
Klebsiella pneumoniae [12] = assay: Antibacterial activity against Klebsiella pneumoniae 10-3 after 18 hrs by two fold serial dilution method; details: 10-3, 18 h; summary of the method: as §1
Enterococcus faecium [13] = assay: Antibacterial activity against Enterococcus faecium 09-5 after 18 hrs by two fold serial dilution method; details: 09-5, 18 h; summary of the method: as §1
Staphylococcus aureus [14] = assay: Antibacterial activity against methicillin-sensitive Staphylococcus aureus 10-5 after 18 hrs by two fold serial dilution method; details: 10-5, 18 h; summary of the method: as §1
Enterococcus faecium [15] = assay: Antibacterial activity against Enterococcus faecium 09-6 after 18 hrs by two fold serial dilution method; details: 09-6, 18 h; summary of the method: as §1
Enterococcus faecalis [16] = assay: Antibacterial activity against Enterococcus faecalis 09-2 after 18 hrs by two fold serial dilution method; details: 09-2, 18 h; summary of the method: as §1
Staphylococcus aureus [17] = assay: Antibacterial activity against Staphylococcus aureus ATCC 25923 after 18 hrs by two fold serial dilution method; details: ATCC 25923, 18 h; summary of the method: as §1
Enterococcus faecium [18] = assay: Antibacterial activity against Enterococcus faecium 09-1 after 18 hrs by two fold serial dilution method; details: 09-1, 18 h; summary of the method: as §1
Staphylococcus aureus [19] = assay: Antibacterial activity against methicillin-sensitive Staphylococcus aureus 10-1 after 18 hrs by two fold serial dilution method; details: 10-1, 18 h; summary of the method: as §1
Escherichia coli [20] = assay: Antibacterial activity against Escherichia coli 09-2 after 18 hrs by two fold serial dilution method; details: 09-2, 18 h; summary of the method: as §1
Staphylococcus aureus [21] = assay: Antibacterial activity against methicillin-sensitive Staphylococcus aureus 10-2 after 18 hrs by two fold serial dilution method; details: 10-2, 18 h; summary of the method: as §1
Staphylococcus aureus [22] = assay: Antibacterial activity against methicillin-resistant Staphylococcus aureus 10-3 after 18 hrs by two fold serial dilution method; details: 10-3, 18 h; summary of the method: as §2
Staphylococcus aureus [23] = assay: Antibacterial activity against methicillin-resistant Staphylococcus aureus 10-1 after 18 hrs by two fold serial dilution method; details: 10-1, 18 h; summary of the method: as §2
[24] = tested on: Staphylococcus epidermidis; assay: Antibacterial activity against methicillin-sensitive Staphylococcus epidermidis 10-2 after 18 hrs by two fold serial dilution method; details: 10-2, 18 h; summary of the method: as §1
Pseudomonas aeruginosa [25] = assay: Antibacterial activity against Pseudomonas aeruginosa 10-2 after 18 hrs by two fold serial dilution method; details: 10-2, 18 h; summary of the method: as §1
Staphylococcus aureus [26] = assay: Antibacterial activity against methicillin-resistant Staphylococcus aureus 10-2 after 18 hrs by two fold serial dilution method; details: 10-2, 18 h; summary of the method: as §2
Escherichia coli [27] = assay: Antibacterial activity against Escherichia coli 10-2 after 18 hrs by two fold serial dilution method; details: 10-2, 18 h; summary of the method: as §1
Staphylococcus aureus [28] = assay: Antibacterial activity against methicillin-sensitive Staphylococcus aureus 10-3 after 18 hrs by two fold serial dilution method; details: 10-3, 18 h; summary of the method: as §1
Enterococcus faecium [29] = assay: Antibacterial activity against Enterococcus faecium 09-4 after 18 hrs by two fold serial dilution method; details: 09-4, 18 h; summary of the method: as §1
Escherichia coli [30] = assay: Antibacterial activity against Escherichia coli 09-3 after 18 hrs by two fold serial dilution method; details: 09-3, 18 h; summary of the method: as §1
Klebsiella pneumoniae [31] = assay: Antibacterial activity against Klebsiella pneumoniae 10-1 after 18 hrs by two fold serial dilution method; details: 10-1, 18 h; summary of the method: as §1
Enterococcus faecium [32] = assay: Antibacterial activity against Enterococcus faecium 09-2 after 18 hrs by two fold serial dilution method; details: 09-2, 18 h; summary of the method: as §1
Escherichia coli [33] = assay: Antibacterial activity against Escherichia coli ATCC 25922 after 18 hrs by two fold serial dilution method; details: ATCC 25922, 18 h; summary of the method: as §1
Streptococcus pneumoniae = assay: Antibacterial activity against Streptococcus pneumoniae 10-1 after 18 hrs by two fold serial dilution method; details: 10-1, 18 h; summary of the method: as §1
Escherichia coli [34] = assay: Antibacterial activity against Escherichia coli 10-1 after 18 hrs by two fold serial dilution method; details: 10-1, 18 h; summary of the method: as §1
Pseudomonas aeruginosa [35] = assay: Antibacterial activity against Pseudomonas aeruginosa ATCC 27853 after 18 hrs by two fold serial dilution method; details: ATCC 27853, 18 h; summary of the method: as §1
[36] = tested on: Staphylococcus epidermidis; assay: Antibacterial activity against methicillin-resistant Staphylococcus epidermidis 10-1 after 18 hrs by two fold serial dilution method; details: 10-1, 18 h; summary of the method: as §2
Staphylococcus aureus [37] = assay: Antibacterial activity against methicillin-sensitive Staphylococcus aureus 10-4 after 18 hrs by two fold serial dilution method; details: 10-4, 18 h; summary of the method: as §1

**Q.** How did the MIC (Enterococcus faecalis [1]) turn out when `CC1(CN)CN(c2ccc3c(=O)c(C(=O)O)cn(C4CC4)c3n2)C/C1=N\OCF` (racemic) was run?
**A.** 32 µg/mL (≈ 79.3 µM)

**Q.** And the MIC (Enterococcus faecium [2])?
**A.** 2 µg/mL (≈ 4.96 µM)

**Q.** What about the MIC (Escherichia coli [3]) of the same compound?
**A.** 128 µg/mL (≈ 317 µM)

**Q.** And the MIC [4]?
**A.** 8 µg/mL (≈ 19.8 µM)

**Q.** And the MIC (Pseudomonas aeruginosa [5])?
**A.** 0.5 µg/mL (≈ 1.24 µM)

**Q.** What about the MIC (Staphylococcus aureus [6]) of the same compound?
**A.** 128 µg/mL (≈ 317 µM)

**Q.** What about the MIC (Pseudomonas aeruginosa [7]) of the same compound?
**A.** 8 µg/mL (≈ 19.8 µM)

**Q.** What about the MIC (Escherichia coli [8]) of the same compound?
**A.** > 128 µg/mL

**Q.** What about the MIC (Klebsiella pneumoniae [9]) of the same compound?
**A.** > 128 µg/mL

**Q.** What about the MIC [10] of the same compound?
**A.** 4 µg/mL (≈ 9.92 µM)

**Q.** And the MIC (Staphylococcus aureus [11])?
**A.** 0.03 µg/mL (≈ 0.0744 µM)

**Q.** What about the MIC (Klebsiella pneumoniae [12]) of the same compound?
**A.** 2 µg/mL (≈ 4.96 µM)

**Q.** And the MIC (Enterococcus faecium [13])?
**A.** 32 µg/mL (≈ 79.3 µM)

**Q.** And the MIC (Staphylococcus aureus [14])?
**A.** 0.03 µg/mL (≈ 0.0744 µM)

**Q.** And the MIC (Enterococcus faecium [15])?
**A.** 0.5 µg/mL (≈ 1.24 µM)

**Q.** And the MIC (Enterococcus faecalis [16])?
**A.** 0.015 µg/mL (≈ 0.0372 µM)

**Q.** What about the MIC (Staphylococcus aureus [17]) of the same compound?
**A.** 0.03 µg/mL (≈ 0.0744 µM)

**Q.** What about the MIC (Enterococcus faecium [18]) of the same compound?
**A.** 32 µg/mL (≈ 79.3 µM)

**Q.** And the MIC (Staphylococcus aureus [19])?
**A.** 0.5 µg/mL (≈ 1.24 µM)

**Q.** What about the MIC (Escherichia coli [20]) of the same compound?
**A.** > 128 µg/mL

**Q.** What about the MIC (Staphylococcus aureus [21]) of the same compound?
**A.** 32 µg/mL (≈ 79.3 µM)

**Q.** What about the MIC (Staphylococcus aureus [22]) of the same compound?
**A.** 128 µg/mL (≈ 317 µM)

**Q.** And the MIC (Staphylococcus aureus [23])?
**A.** 128 µg/mL (≈ 317 µM)

**Q.** And the MIC [24]?
**A.** 64 µg/mL (≈ 159 µM)

**Q.** What about the MIC (Pseudomonas aeruginosa [25]) of the same compound?
**A.** 64 µg/mL (≈ 159 µM)

**Q.** What about the MIC (Staphylococcus aureus [26]) of the same compound?
**A.** 8 µg/mL (≈ 19.8 µM)

**Q.** And the MIC (Escherichia coli [27])?
**A.** 1 µg/mL (≈ 2.48 µM)

**Q.** What about the MIC (Staphylococcus aureus [28]) of the same compound?
**A.** 0.015 µg/mL (≈ 0.0372 µM)

**Q.** What about the MIC (Enterococcus faecium [29]) of the same compound?
**A.** 0.5 µg/mL (≈ 1.24 µM)

**Q.** And the MIC (Escherichia coli [30])?
**A.** > 128 µg/mL

**Q.** What about the MIC (Klebsiella pneumoniae [31]) of the same compound?
**A.** 0.25 µg/mL (≈ 0.62 µM)

**Q.** And the MIC (Enterococcus faecium [32])?
**A.** 32 µg/mL (≈ 79.3 µM)

**Q.** What about the MIC (Escherichia coli [33]) of the same compound?
**A.** 0.015 µg/mL (≈ 0.0372 µM)

**Q.** What about the MIC (Streptococcus pneumoniae) of the same compound?
**A.** 0.015 µg/mL (≈ 0.0372 µM)

**Q.** And the MIC (Escherichia coli [34])?
**A.** > 128 µg/mL

**Q.** What about the MIC (Pseudomonas aeruginosa [35]) of the same compound?
**A.** 1 µg/mL (≈ 2.48 µM)

**Q.** What about the MIC [36] of the same compound?
**A.** 4 µg/mL (≈ 9.92 µM)

**Q.** What about the MIC (Staphylococcus aureus [37]) of the same compound?
**A.** 0.015 µg/mL (≈ 0.0372 µM)
